# High-throughput results from PubChem.
# Yeast lifespan up: extends the lifespan of yeast; actives 0.68% (n = 130,000); S. cerevisiae growth with nicotinamide, OD615; deaD strain in restrictive glucose medium; inhibition of the nicotinamide effect, % at 10 µM;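 active = inhibition above a set limit, placed 3 SD over the median of all compounds, cut at about 26% in these data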;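 note: 0% = nicotinamide-treated wells and 100% = cells grown without nicotinamide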
#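 System: DeaD-strain S. cerevisiae / Buffer or medium: CSMM-D, restrictive glucose (dextrose) synthetic minimal medium / Probe or stimulus: nicotinamide, 1.5 mM, co-present with compound / Compound: one concentration, 10 µM, DMSO 0.25% / Incubation: 48 h compound exposure at 30 °C, humidified / Technique: optical density (absorbance) at 615 nm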
# RAM inhibit: inhibitors of the yeast RAM network; S. cerevisiae dse1pr::URA3 reporter, 5-FOA growth OD615, 2 d; analog-sensitive cbk1-as2 kinase mutant strain; inhibition, % at 50 µM; AID 868; actives 1.8% (n = 190,000);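 active = inhibition above a set limit, 3 SD over mean compound inhibition, cut at about 8.4% in these data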;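 note: 0% = DMSO-only wells with no growth and 100% = 10 µM 1-NA-PP1 full growth; inhibition rescues growth on 5-FOA so higher OD means more RAM inhibition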
# BB579 growth dn: reduces growth of yeast BB579 in restrictive medium; actives 0.51% (n = 140,000); S. cerevisiae BB579 growth, OD615, 48 h; inhibition, % at 10 µM; AID 804;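 active = inhibition above a set limit, 3 SD over the mean compound inhibition, cut at about 44% in these data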
#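 Test system: S. cerevisiae DeaD strain BB579 yeast; Medium: restrictive CSMM-D medium; Compound: one dose, 10 µM compound with 0.25% DMSO; Incubation: 4 h cell preincubation, 48 h compound exposure, 30 °C humidified; Signal: OD at 615 nm; Benchmarks: amphotericin B at 10 µg/mL as positive control.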
# RAM 5-FOA: restores 5-FOA growth of efflux-deficient yeast; shares compounds with RAM inhibit; S. cerevisiae efflux-deficient reporter strain, 5-FOA growth OD615, 2 days; max inhibition, %; 1,200 tested, under 10 active; AID 1305; call rule not given here;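 note: plate controls were vehicle for no effect and reference inhibitor for full effect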
# The depositor's hits bear a star; . = not tested or not shown. Rows were chosen to be rich in hits. Some 2.6% of all compounds tested hit in one or more screens of this group.
SMILES,Yeast lifespan up,RAM inhibit,BB579 growth dn,RAM 5-FOA
Cc1cccc(-n2c(-c3ccccc3)nc3ccccc3c2=O)n1,.,-0.9,.,.
O=C(c1ccco1)c1cn(Cc2ccccc2Cl)c2ccccc12,-8.8,17.5*,-29.3,3.6
COc1cccc(NP(=O)(Oc2ccccc2Cl)Oc2ccccc2Cl)c1,11.1,13.0*,-28.5,1.7
O=C(c1ccco1)c1cn(Cc2ccccc2)c2ccccc12,-10.0,6.4,-1.4,.
Clc1ccc(OCC#CCN2CCCC2)cc1,.,2.1,.,.
COc1cccc(NP(=O)(Oc2ccccc2)Oc2ccccc2)c1,15.2,3.4,-20.1,.
Nc1ccc2nonc2c1[N+](=O)[O-],.,-0.4,.,.
